Key:
[1] = target: T1, Growth hormone-releasing hormone receptor (Rattus norvegicus) (UniProt Q02644); experiment: Tested for the potency of growth hormone (GRF) on subcutaneous administration in anesthetized male Charles River rats; assay type: functional, organism-based
T1 sequence (whole entry): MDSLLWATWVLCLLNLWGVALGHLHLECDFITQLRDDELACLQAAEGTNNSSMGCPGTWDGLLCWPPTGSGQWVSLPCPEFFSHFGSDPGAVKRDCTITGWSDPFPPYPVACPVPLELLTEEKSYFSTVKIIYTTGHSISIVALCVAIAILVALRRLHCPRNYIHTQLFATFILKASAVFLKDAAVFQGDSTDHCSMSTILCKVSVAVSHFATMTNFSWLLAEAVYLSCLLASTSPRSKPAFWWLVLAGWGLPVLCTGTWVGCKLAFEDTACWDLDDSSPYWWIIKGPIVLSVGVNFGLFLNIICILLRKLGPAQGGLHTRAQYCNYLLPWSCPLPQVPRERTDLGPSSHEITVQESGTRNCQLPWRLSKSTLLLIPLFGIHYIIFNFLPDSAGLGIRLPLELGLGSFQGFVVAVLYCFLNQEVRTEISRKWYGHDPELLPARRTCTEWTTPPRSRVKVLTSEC
Procedure, shortened: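 Pentobarbital-anesthetized male rats (175-275 g), six to nine per group, received two subcutaneous doses of analogue or of reference GRF(1-29)NH2, in 0.5 mL, 30 min after anesthesia. Plasma GH measured by RIA 15 min later. Potency with 95% confidence limits calculated from a four-point assay design by the Pugsley method.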

[2] = system: Rattus norvegicus; experiment: Effect on growth hormone release(GRF) was determined in nembutal-anesthetized rat, at dose of 32 ug/100 g body weight.; assay type: functional, organism-based
Procedure, shortened: (§1)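 Male Charles River rats (175-275 g), anesthetized with sodium pentobarbital 6 mg/100 g body weight. Six to nine per group. Peptide or saline given subcutaneously in 0.5 mL, 30 min after anesthetic. Jugular vein blood taken 15 min post-injection. Plasma GH measured by radioimmunoassay and reported as ng/mL, mean ± SEM.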

[3] = system: Rattus norvegicus; experiment: Effect on growth hormone release(GRF) was determined in nembutal-anesthetized rat, at dose of 80 ug/100 g body weight.; assay type: functional, organism-based; procedure, shortened: as §1
[4] = target: T1, Growth hormone-releasing hormone receptor (Rattus norvegicus); experiment: In vitro rat pituitary cell growth hormone response was obtained; assay type: functional, cell-based; conditions: Pituitary gland cell
[5] = system: Rattus norvegicus; experiment: Effect on growth hormone release(GRF) was determined in nembutal-anesthetized rat, at dose of 200 ug/100 g body weight.; assay type: functional, organism-based; procedure, shortened: as §1
[6] = system: Rattus norvegicus; experiment: Effect on growth hormone release(GRF) was determined in nembutal-anesthetized rat, at dose of 0.2 ug/100 g body weight.; assay type: functional, organism-based; procedure, shortened: as §1
[7] = system: Rattus norvegicus; experiment: Effect on growth hormone release(GRF) was determined in nembutal-anesthetized rat, at dose of 0.5 ug/100 g body weight.; assay type: functional, organism-based; procedure, shortened: as §1
[8] = species on record: Rattus norvegicus; experiment: In vitro rat pituitary cell growth hormone response to the compound was obtained; assay type: functional, Pituitary gland cell
[9] = target: T1, Growth hormone-releasing hormone receptor (Rattus norvegicus); experiment: Effect on growth hormone release(GRF) was determined in nembutal-anesthetized rat, at dose of 10 ug/100 g body weight.; assay type: functional; procedure, shortened: as §1
[10] = system: Rattus norvegicus; experiment: Effect on growth hormone release(GRF) was determined in nembutal-anesthetized rat, at dose of 4 ug/100 g body weight.; assay type: functional, organism-based; procedure, shortened: as §1
[11] = system: Rattus norvegicus; experiment: Effect on growth hormone release (GRF) was determined in nembutal-anesthetized rat, at dose of 25 ug/100 g body weight.; assay type: functional, organism-based; procedure, shortened: as §1
[12] = system: Rattus norvegicus; experiment: Effect on growth hormone release (GRF) was determined in nembutal-anesthetized rat, at dose of 62.5 ug/100 g body weight.; assay type: functional, organism-based; procedure, shortened: as §1

| Potency [1] | Potency [4] | Molecule | Plasma GH release [3] | other results |
| --- | --- | --- | --- | --- |
| 16% | 0.004% | CC[C@H](C)[C@H](NC(=O)[C@H](C)NC(=O)[C@H](CC(=O)O)NC(=O)[C@@H](C)NC(=O)[C@@H](N)Cc1ccc(O)cc1)C(=O)N[C@@H](Cc1ccccc1)C(=O)N[C@H](C(=O)N[C@@H](CC(N)=O)C(=O)N[C@@H](CO)C(=O)N[C@@H](Cc1ccc(O)cc1)C(=O)N[C@@H](CCCN=C(N)N)C(=O)N[C@@H](CCCCN)C(=O)N[C@H](C(=O)N[C@@H](CC(C)C)C(=O)NCC(=O)N[C@@H](CCC(N)=O)C(=O)N[C@@H](CC(C)C)C(=O)N[C@@H](CO)C(=O)N[C@@H](C)C(=O)N[C@@H](CCCN=C(N)N)C(=O)N[C@@H](CCCCN)C(=O)N[C@@H](CC(C)C)C(=O)N[C@@H](CC(C)C)C(=O)N[C@@H](CCC(N)=O)C(N)=O)C(C)C)[C@@H](C)O | 1370 ng/mL | Plasma GH release [2]: 499 ng/mL |
| 7% | 0.0004% | CC[C@H](C)[C@H](NC(=O)[C@H](C)NC(=O)[C@H](CC(=O)O)NC(=O)[C@@H](C)NC(=O)[C@@H](N)Cc1ccc(O)cc1)C(=O)N[C@@H](Cc1ccccc1)C(=O)N[C@H](C(=O)N[C@@H](CC(N)=O)C(=O)N[C@@H](CO)C(=O)N[C@@H](Cc1ccc(O)cc1)C(=O)N[C@@H](CCCN=C(N)N)C(=O)N[C@@H](CCCCN)C(=O)N[C@H](C(=O)N[C@@H](CC(C)C)C(=O)NCC(=O)N[C@@H](CCC(N)=O)C(=O)N[C@@H](CC(C)C)C(=O)N[C@@H](CO)C(=O)N[C@@H](C)C(=O)N[C@@H](CCCN=C(N)N)C(=O)N[C@@H](CCCCN)C(=O)N[C@@H](CC(C)C)C(=O)N[C@@H](CC(C)C)C(=O)N[C@@H](CCC(N)=O)C(=O)N[C@@H](CC(=O)O)C(=O)N[C@H](C(=O)N[C@@H](CC(C)C)C(N)=O)[C@@H](C)CC)C(C)C)[C@@H](C)O (stereo in doubt; 4) | 742 ng/mL | Plasma GH release [5]: 1500 ng/mL |
| 4450% | – | CC[C@H](C)[C@H](NC(=O)[C@H](C)NC(=O)[C@H](CC(=O)O)NC(=O)[C@@H](C)NC(=O)[C@@H](N)Cc1ccc(O)cc1)C(=O)N[C@@H](Cc1ccccc1)C(=O)N[C@H](C(=O)N[C@@H](CC(N)=O)C(=O)N[C@@H](CO)C(=O)N[C@@H](Cc1ccc(O)cc1)C(=O)N[C@@H](CCCN=C(N)N)C(=O)N[C@@H](CCCCN)C(=O)N[C@H](C(=O)N[C@@H](CC(C)C)C(=O)NCC(=O)N[C@@H](CCC(N)=O)C(=O)N[C@@H](CC(C)C)C(=O)N[C@@H](CO)C(=O)N[C@@H](C)C(=O)N[C@@H](CCCN=C(N)N)C(=O)N[C@@H](CCCCN)C(=O)N[C@@H](CC(C)C)C(=O)N[C@@H](CC(C)C)C(=O)N[C@@H](CCC(N)=O)C(=O)N[C@@H](CC(=O)O)C(=O)N[C@H](C(=O)N[C@@H](CCSC)C(=O)N[C@@H](CO)C(=O)N[C@@H](CCCN=C(N)N)C(N)=O)[C@@H](C)CC)C(C)C)[C@@H](C)O | – | Plasma GH release [6]: 1210 ng/mL; Plasma GH release [7]: 2180 ng/mL; Potency [8]: 5340% |
| 199% | 83% | CC[C@H](C)[C@H](NC(=O)[C@H](C)NC(=O)[C@@H](CC(=O)O)NC(=O)[C@H](C)NC(=O)[C@@H](N)Cc1ccc(O)cc1)C(=O)N[C@@H](Cc1ccccc1)C(=O)N[C@H](C(=O)N[C@H](CC(N)=O)C(=O)N[C@@H](CO)C(=O)N[C@@H](Cc1ccc(O)cc1)C(=O)N[C@@H](CCCN=C(N)N)C(=O)N[C@@H](CCCCN)C(=O)N[C@H](C(=O)N[C@@H](CC(C)C)C(=O)NCC(=O)N[C@@H](CCC(N)=O)C(=O)N[C@@H](CC(C)C)C(=O)N[C@@H](CO)C(=O)N[C@@H](C)C(=O)N[C@@H](CCCN=C(N)N)C(=O)N[C@@H](CCCCN)C(=O)N[C@@H](CC(C)C)C(=O)N[C@@H](CC(C)C)C(=O)N[C@@H](CCC(N)=O)C(=O)N[C@@H](CC(=O)O)C(=O)N[C@H](C(=O)N[C@@H](CC(C)C)C(N)=O)[C@@H](C)CC)C(C)C)[C@@H](C)O | – | Plasma GH release [9]: 2170 ng/mL; Plasma GH release [10]: 899 ng/mL |
| 57% | 2% | H-YADAIFTNSYRKVLGQLSARKLLQDILSR-NH2 | – | Plasma GH release [11]: 1410 ng/mL; Plasma GH release [12]: 1720 ng/mL |

— ChEMBL document CHEMBL1123585, “Differential effects of N-terminal modifications on the biological potencies of growth hormone releasing factor analogues with varying chain lengths” (1987)
